DNA FID counter = compounds displacing fluorescent DNA intercalator, primary screen, artefact control for HCV NS3 helicase inhibitor project, biochemical, FID fluorescence. DNA fluorescent intercalator displacement. inhibition, % at 7.9 µM. 290,000 compounds, 0.17% hits; in the data active = inhibition above about 37%;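 note: higher means more ethidium bromide displaced from hairpin DNA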
ANO1 block = TMEM16A chloride channel inhibitors, primary screen, cell-based, HTS | 310,000 compounds, 1.2% hits | HEK293 TMEM16A/YFP iodide influx fluorescence, ionomycin | Anoctamin-1 (Mus musculus), Q8BHY3 | normalized B-score (activity score, 25-100; higher = stronger inhibition) at 10 µM;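 active = ratio plate-corrected score three or more library SD toward inhibition, starting fluorescence score within five deviations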;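 note: score derived from kinetic fluorescence span divided by baseline fluorescence per well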
ANO1 activ = TMEM16A chloride channel activators or potentiators, primary screen, cell-based, HTS. Anoctamin-1 (Mus musculus), Q8BHY3. HEK293 TMEM16A/YFP-H148Q/I152L, iodide quench fluorescence; active compounds read low. 340,000 compounds, 0.3% hits. B-score at 10 µM. AID 623877, 2012;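 active = fluorescence-ratio B-score plate-corrected deviation score at least 3 library SD below zero, with starting fluorescence score within 5 deviations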;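 note: channel opened by trigger with iodide after compound preincubation; score built on the fluorescence ratio of max minus min over baseline; more negative score means more quench and so TMEM16A activation or potentiation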
Apaf1 inhib = inhibitors of human Apaf-1 apoptosome, primary screen, biochemical, DEVD-Rh110 fluorescence, uHTS; Apoptotic protease-activating factor 1 (Homo sapiens), O14727; reconstituted apoptosome caspase-3 activity; inhibition, % at 20 µM; 330,000 compounds, 0.71% hits; active = inhibition of at least 40% at 20 µM
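Material: reconstituted apoptosome with Apaf-1, cytochrome c, caspase-9, procaspase-3, dATP; medium: pH 7.5 Hepes buffer with CHAPS, BSA, DTT; also added: cytochrome c and DEVD-Rh110 substrate; timing: 30 min plus 50 min, RT; signal: Rh110 fluorescence intensity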
UBC13 polyUb = UBC13 polyubiquitin chain formation inhibitors, primary screen, biochemical, TR-FRET, uHTS; inhibition, % at 20 µM; 330,000 compounds, 0.47% hits; in the data active = inhibition above about 45%, passing the limit was not always enough
Target sequence (P61088 whole entry, looked up): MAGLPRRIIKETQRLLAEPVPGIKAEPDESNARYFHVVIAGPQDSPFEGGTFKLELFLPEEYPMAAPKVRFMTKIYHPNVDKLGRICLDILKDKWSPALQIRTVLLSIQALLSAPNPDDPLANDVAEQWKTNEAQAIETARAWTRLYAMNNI
Apaf-1 inh conf2 = Apaf-1 inhibitors, single-dose retest, confirmation, biochemical, fluorescence, DEVD-Rh110, 20 µM; shares compounds with Apaf1 inhib; reconstituted apoptosome, caspase-3 DEVD-Rh110 fluorescence; inhibition, % at 20 µM; 1,800 compounds, 25% hits; AID 504614, 2011;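 active = mean inhibition of at least 40% at 20 µM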
Rh110 quench = Rh110 fluorescence interference by putative Apaf-1 inhibitors, confirmation, artefact control for Apaf-1 inhibitor project, biochemical, 20 µM; shares compounds with Apaf1 inhib; quenched caspase reaction; activation (fluorescence interference), % at 20 µM; 1,800 tested, under 10 active;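 active = signal rise of 40% or more at 20 µM, treated as a fluorescence artifact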
Fluor interf inh = fluorescence interference of Apaf-1 inhibitor hits, dose response, artefact control for Apaf-1 inhibitor project. shares compounds with Apaf1 inhib. IC50, µM. fluorescence interference counterscreen, Apaf-1 assay format. 460 tested, under 10 active; call rule not given here
A number is an active result; n = inactive; x = no result given; ! = a repeat was not active. In the library only some 2.4% were active in any assay of this set; here they are far more common.

SMILES	DNA FID counter	ANO1 block	ANO1 activ	Apaf1 inhib	UBC13 polyUb	Apaf-1 inh conf2	Rh110 quench	others
CCN1C(=NCCc2ccc(Br)cc2)N[C@@H](c2ccccc2)[C@H](C(=O)OC)[C@H]1C	x	x	n	45	n	n	n
COc1cccc(/C=N/NC(=O)NC23CC4CC(CC(C4)C2)C3)c1O	x	n	n	40.1	n	n	n
O=C(COc1ccc(F)cc1)Nc1cc(Cl)ccc1-n1cncn1	x	n	n	n	n	x	x
COc1ccc(CC(C)CC(=O)NCCc2ccc(OC)c(OC)c2)cc1 (stereo not drawn)	n	n	n	n	n	x	x
O=C(Nc1ccccc1)Nc1ccc(O)c2ccccc12	x	n	n	44.0	n	n	n
Cn1c2c(c3ccccc31)CCN=C2c1ccccc1	x	n	n	n	n	x	x
CCCn1nc(C(=O)Nc2ccc(-n3cnnn3)cc2)c2ccccc2c1=O	x	x	n	71	n	n	n
O=[N+]([O-])c1ccc(O)c(C=Nc2cccc3ncccc23)c1	n	n	n	91	n	n	n
COC(=O)c1sc2ncn(CC(=O)N(C)C3CCCCC3)c(=O)c2c1C	n	n	n	n	n	x	x
CCN(CC(=O)NCc1cccs1)C(=O)CCCOc1ccc(C(C)(C)C)cc1	x	x	n	42	n	n	n
O=[N+]([O-])c1cccc(C=Nc2cccc3ccccc23)c1O	n	n	n	93	n	44	n	Fluor interf inh=n
COc1ccc(CC(=O)N(C)CC(=O)Nc2c(C)cccc2C)cc1S(=O)(=O)N1CCOCC1	x	x	n	60	n	n	n
S=C1N(c2ccccc2)C(c2ccc(Br)cc2)N2CCCN12 (stereo not drawn)	n	n	n	n	n	x	x
CN(C)CCNC(=O)C1(O)c2cc(Br)ccc2NC(=O)N1c1ccc(Cl)cc1 (stereo not drawn)	n	n	n	n	n	x	x
Cc1cccnc1NC(=O)c1ccc(OCC2CCCO2)cc1 (stereo not drawn)	x	x	n	54	n	n	n
O=C(Cc1cc(=O)[nH][nH]1)N/N=C/c1c(Cl)cccc1Cl	n	n	n	64.3!	n	n	n
COc1ccc(Cl)cc1NC(=O)C(C)N1CCN(C/C=C/c2ccccc2)CC1 (stereo not drawn)	n	n	n	42.9	n	n	n
O=C(COc1ccccc1)N1CCN=C1SCc1ccc(F)cc1	n	n	n	56.4	n	n	n
COc1cc(OC)c2c(-c3ccccc3)cc(=O)oc2c1C(CCN1CCOCC1)c1ccc(N(C)C)cc1 (stereo not drawn)	x	x	x	52	x	n	n
CN(C)c1ccc(/C=C2\Oc3ccc(C#Cc4cccc(N)c4)cc3C2=O)cc1	x	x	n	n	n	x	x
C[C@@]12CCC=C[C@H]1[C@H](c1ccc3ccccc3c1)N(Cc1ccccc1)C2=O	x	n	n	n	n	x	x
N#Cc1c(N)nc2c(c1-c1ccccc1)CCC2	n	n	n	n	n	x	x
O=C(C1=C[C@H](c2coc3ccccc3c2=O)C[C@H](OCCCCO)O1)N1CCOCC1	n	n	n	n	n	x	x
CC1(c2ccc(OC(F)F)cc2)NC(=O)N(CC(=O)Nc2ccc(N3CCCCC3)cc2)C1=O (stereo not drawn)	x	n	n	53.2	n	n	n
O=C(NCCc1ccccc1)c1ccccc1SCC(=O)N1CCCC1	n	n	n	60	n	n	n
SMILES	DNA FID counter	ANO1 block	ANO1 activ	Apaf1 inhib	UBC13 polyUb	Apaf-1 inh conf2	Rh110 quench	others
CN1CCN(c2ccc(-c3cccc(NC(=O)COc4ccccc4)c3)nn2)CC1	x	n	n	47	n	n	n
CN1CCN(S(=O)(=O)c2cccc(C(=O)Oc3ccc(C(C)(C)C)cc3)c2)CC1	x	n	n	n	n	n	n
COc1ccccc1Nc1nc(C)cc(C)c1C(N)=O	n	n	n	n	n	x	x
COc1cc(C(=O)NCCC2=CCCCC2)cc(OC)c1OC	n	n	n	n	n	x	x
CC(=O)N1CCn2c3c(c(=O)c4cc(C)ccc42)CCC31 (stereo not drawn)	n	n	n	73.1	n	n	n
CC1=NN(c2ccc(S(=O)(=O)O)cc2C)C(=O)C1	n	n	n	51	n	n	n
Cc1cc2ccccc2n1CCNC(=O)C1CCCC1	n	n	n	n	n	x	x
CCN1CCN(c2ccc(S(=O)(=O)N3CCCCC3)cc2NC(=O)/C=C/c2ccc(OC(F)F)cc2)CC1	x	n	n	51.9	n	n	n
C[C@@]12CCC=C[C@H]1[C@H](c1ccc3ccccc3c1Br)N(Cc1ccccc1)C2=O	x	x	n	49.2	n	49.8	n	Fluor interf inh=n
CCCCN(CCCC)C(=S)N/N=C/c1c(C)[nH]n(-c2ccccc2)c1=O	n	n	n	57.3	n	n	n
Cc1cccc2sc(N(CCCN(C)C)C(=O)c3ccc(S(=O)(=O)N4CCc5ccccc5C4)cc3)nc12	38.2	n	n	62.6	n	n	n
CCCc1[nH]nc2c1C(c1ccc(OC)c(CSC3=NCCS3)c1)C(C#N)=C(N)O2 (stereo not drawn)	n	n	n	41.0	n	42.9	n	Fluor interf inh=n
CNC1=C(N(C(C)=O)c2ccc(Br)cc2)C(=O)c2ccccc2C1=O	n	n	n	x	x	x	x
O=c1c2ccccc2nnn1Cc1ccc(Br)cc1	n	n	n	n	n	x	x
Clc1ccc(/C=N/Nc2ncnc3ccccc23)cc1Cl	n	n	n	42.8	n	n	n
COc1cc(C(=O)OCC(=O)NC2CCCCCC2)ccc1OCC(C)C	x	n	n	n	n	x	x
O=C(NCCN1CCOCC1)C(=O)NCC1OCCCN1S(=O)(=O)c1cc(F)ccc1F (stereo not drawn)	n	n	n	n	n	x	x
O=C(O)/C=C/c1ccc(OCc2cccc(F)c2)cc1	n	n	n	n	n	x	x

Screens as filed in PubChem BioAssay.
